ARNT TACC3 PPI = disruptors of human ARNT/TACC3 interaction; Q9Y6A5; AlphaScreen His-ARNT PAS-B/GST-TACC3 binding, luminescence; TACC3 fragment carries E629A point mutation; inhibition, % at 9.99 µM; hit rate 0.66% among 390,000; AID 623870;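 active means mean inhibition of replicates at least 50% and at least half of replicates each reaching 50%; inconclusive means half or more replicates reach 50% but mean below 50%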;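 further: 0% = complete ARNT plus TACC3 wells and 100% = ARNT alone without TACC3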
CFTR F508del cor = correctors of CFTR F508del function in bronchial epithelial cells; CFBE cells, YFP halide quenching; stimulated with forskolin plus potentiator P3; % fluorescence drop versus neutral controls; activity (quench increase), % at 7.58 µM; hit rate 0.36% among 350,000; AID 720511;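 active means mean added fluorescence quench of at least 8% versus neutral control, with both replicates also reaching 8%; inconclusive means only one of the mean or replicate conditions met; inactive means mean below 8% and not both replicates reaching 8%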;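 further: cells transiently co-express mutant CFTR-F508del with the halide-sensitive YFP; corrector assay measuring rescue of mutant channel to the surface after 24 h compound exposure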
miR122 inh = miR-122 inhibition in Huh7 cells; Huh7 miR-122 Renilla luciferase sensor, 48 h; neutral wells = 0, positive control = 100; hit rate 0.3% among 340,000; AID 602342; activation (reporter increase), % at 12.5 µM;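 active means mean replicate activation score at least 90 and every replicate individually at or above 90; inconclusive means only one of the two criteria met; inactive means neither criterion met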;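 further: higher luciferase means less miR-122 activity so hits act as miR-122 inhibitors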
CAL PDZ FP-1 = human CAL PDZ-peptide interaction inhibition. hit rate 0.02% among 330,000. inhibition, % at 20 µM. purified CAL PDZ, TMR-peptide fluorescence polarization, 1 h. Q9HD26. AID 504414;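 active means highest replicate inhibition of at least 40%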;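 further: plate controls were DMSO neutral control wells for no effect and unlabeled competitor peptide control wells for full effect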
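material = purified tagged CAL PDZ domain construct (CerCALP) | buffer or medium = sodium phosphate/NaCl buffer pH 7.4 with TCEP, IgG, Thesit | reagent = TMR-labelled reporter peptide T*-PRC34 bound in PDZ groove | incubation = 1 h room-temperature incubation prior to read | measured by = fluorescence polarization (mP) | evaluation = percent inhibition from loss of millipolarization | control set = unlabelled peptide and DMSO controls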
PGC1a acetyl inh = modulators of PGC1a acetylation | U2OS PGC1a acetylation, AlphaScreen anti-acetyl-lysine; with virally co-expressed GCN5 acetyltransferase | inhibition, % at 15.6 µM | hit rate 0.17% among 350,000;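 active means every replicate shows inhibition of at least 40%; inconclusive means mean inhibition at least 40% but some replicate below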;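 further: 0% = neutral control wells and 100% = positive control wells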
CAL PDZ FP-2 = blocks peptide binding to the human CAL PDZ domain. inhibition, % at 24.9 µM. purified CAL PDZ, TMR-peptide fluorescence polarization, 1 h. hit rate 0.92% among 300,000. Q9HD26. AID 602252;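 active means mean inhibition of at least 30% with at least half of replicates also reaching 30%; inconclusive means no clear call, values can overlap the other calls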;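 further: 0% = DMSO neutral control and 100% = excess unlabeled competitor peptide PRC23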
Starred values were filed as active, the others as inactive; ? = inconclusive; nt = no result given; [ ] = dose if it differs, or a comment. This is a sample that favours compounds with a hit; in the whole collection about 1.7% have one here.

SMILES	ARNT TACC3 PPI	CFTR F508del cor	miR122 inh	CAL PDZ FP-1	PGC1a acetyl inh	CAL PDZ FP-2
Cc1cc(O)c2c(c1O)C(=O)[C@]13C(=C2O)C(=O)[C@@H]2[C@@H](O)[C@H]1[C@@H]1[C@H](O)[C@H]3C(=O)C3=C(O)c4c(O)cc(C)c(O)c4C(=O)[C@]312	47*	nt	-10	14	-7	27
C[C@@H](NC(=O)C[C@@H]1C=C[C@H](NC(=O)Cc2ccccn2)[C@H](CO)O1)c1ccccc1	-1	-2	nt	nt	6	nt
O=C(NCc1nnc(SCC(=O)N2CCCC2)o1)c1c(F)cccc1Cl	3	nt	4	-3	0	-4
Cc1ccc(-n2[nH]c(C)c(C=Nc3cc(C)ccn3)c2=O)cc1	nt	nt	5	-1	4	-3
O=C1c2cc(O)cc(O)c2C(=O)c2c1cc(O)c([C@@H](CO)CCO)c2O	46*	-5	4	2	-2	4
O=C1CSC(=S)N1N=Cc1ccc(Cl)s1	61*	-3	nt	-2	nt	-6
Cc1[nH]c(=O)c(C(=O)/C=C/c2ccccc2F)c2c1CCCC2	-1	-11	182*	0	41	nt
C[C@H](CO)N1C[C@H](C)[C@@H](CN(C)S(=O)(=O)c2cn(C)cn2)Oc2ccc(NC(=O)CCCCCC(=O)Nc3ccccc3N)cc2C1=O	-2	0	-13[16.7 µM]	nt	-2	nt
O=C(CN(C1CCCCC1)S(=O)(=O)c1ccc(Cl)cc1)NCc1cccnc1	-3	nt	100*	-2	6	-7
Cc1cc([N+](=O)[O-])nn1CC(=O)N/N=C/c1ccccc1O	68*	-3	-5	-1	-17	10
Cc1ccc(S(=O)(=O)NN2C(=O)/C(=C/c3cccc(F)c3)SC2=S)cc1	0	5	8	-6	nt	33*
CCCCCOc1ccc(C(=O)Nc2ccc(N3CCOCC3)cc2N2CCOCC2)cc1	nt	1	-3	-1	-1	45*
C[C@H](CO)N1C[C@H](C)[C@H](CN(C)S(=O)(=O)c2ccc(Cl)cc2)Oc2ccc(NS(=O)(=O)c3ccccc3)cc2CC1=O	2	0	2[16.7 µM]	nt	3	nt
O=C(c1ccc2c(c1)OCO2)C1CCCN(Cc2cc(F)ccc2-n2cccn2)C1 (stereo unspecified)	-1	1	nt	-1	-6	57*
O=C1Nc2ccccc2N=C(c2ccccc2)C1N(Cc1ccc(F)cc1)C(=O)c1cccnc1 (stereo unspecified)	nt	2	19	nt	41*	nt
COc1ccc(C#Cc2ccc([C@@H]3[C@H]4CN(C(=O)c5ccncc5)CCCCN4[C@H]3CO)cc2)cc1	10	4	-12[16.7 µM]	nt	2	nt
O=S(=O)(c1ccccc1)N1CCN(Cc2ccccc2)CC1	0	-1	nt	-1	nt	1
CN(C)C(=O)c1ccc(-c2ccc([C@@H]3[C@H](CO)N4CCCCN(C(=O)C5CCC5)C[C@@H]34)cc2)cc1	-4	1	-26[16.7 µM]	nt	1	nt
O=C(NCc1ccccc1)c1ccc(NC(=O)C2CC2)cc1	-1	2	6	-1	-64	0
COc1ccc2sc3cccc(NCCN(C)C)c3c(=O)c2c1	nt	12*	nt	nt	nt	nt
Cc1ccc(CN2CCSc3ccc(C(=O)NCc4cccnc4)cc32)cc1	3	nt	155*	-1	-1	-5
O=C(C[C@H]1CC[C@@H](NC(=O)C2CC2)[C@H](CO)O1)NCCCN1CCOCC1	-1	-2	-2[16.7 µM]	nt	-4	nt
C/C=C/c1ccc2c(c1)O[C@H](CN(C)S(=O)(=O)c1ccccc1)[C@H](C)CN([C@@H](C)CO)S2(=O)=O	3	-2	268*[16.7 µM]	nt	3	nt
CN(C)c1ccc(/C=[N+](\[O-])C2N(c3ccccc3)C(=S)SC2(C)C)cc1 (stereo unspecified)	nt	nt	6	0	-26	-4
COc1ccc(S(=O)(=O)N(C)C[C@H]2Oc3ccc(NC(=O)Nc4ccc(C(F)(F)F)cc4)cc3C(=O)N([C@H](C)CO)C[C@H]2C)cc1	-6	-1	136*[16.7 µM]	nt	9	nt
C[C@H](CO)N1C[C@H](C)[C@@H](CN(C)Cc2ccc(C(=O)Nc3ccccc3N)cc2)Oc2ccc(NC(=O)Nc3ccc(C(F)(F)F)cc3)cc2C1=O	17	-1	-3[16.7 µM]	nt	-1	nt
O=C(Nc1nncs1)c1cc2c(s1)CCC2	-1	-3	nt	0	-2	nt
CC(C)NS(=O)(=O)c1ccc(CCC(=O)Nc2ccc3c(c2)OCCO3)cc1	2	nt	nt	0	nt	-3
Cc1c(CCC(=O)N[C@@H](C)C(=O)O)c(=O)oc2cc3occ(-c4ccccc4)c3cc12	49*	0	-5	-4	-2	-7

Assay outcomes from PubChem.
